Active and inactive are the calls of the source. No cut-off for these calls is given here.
Columns and labels:
[1] = target: 5-hydroxytryptamine receptor 1E (Homo sapiens, UniProt P28566); assay: Displacement of [3H]LSD from human 5-HT1E receptor expressed in HEK cell membranes after 1.5 hrs by microbeta scintillation counting method
Outline: (§1)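 Radioligand binding performed by the NIMH Psychoactive Drug Screening Program. Crude membranes from cells expressing recombinant receptor, with [3H]LSD, in 50 mM Tris-HCl, 10 mM MgCl2, 1 mM EDTA, pH 7.4. Eleven test concentrations. Incubated 1.5 h at room temperature, protected from light. Filtered onto PEI-soaked GF/B filters, then scintillation counting. IC50 converted to Ki; at least three experiments in triplicate.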

[2] = target: T1, 5-hydroxytryptamine receptor 7 (Homo sapiens, UniProt P34969); assay: Agonist activity at tTA containing TCS cleavage site-fused 5-HT7 receptor (unknown origin) expressed in tTA-dependent luciferase reporter/TEV-fused beta-arrestin2 expressing HTLA cells assessed as induction of beta-arrestin2 recruitment after 22 hrs by Tango assay relative to 5-HT; assay type: functional, cell-based
Outline: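 HTLA cells (HEK293 stably expressing tTA-dependent luciferase reporter and β-arrestin2-TEV) transiently transfected with 5-HT7R-TCS-tTA. Plated in 1% dialysed FBS medium for 6 h, then given test compounds at 0.01 nM-100 μM final, about 22 h. Antagonist mode adds 1 μM 5-HT. BrightGlo luminescence read. Normalised to 5-HT (100%) and vehicle (0%). Three experiments, at least triplicate.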

Homo sapiens [3] = organism: Homo sapiens; assay: Selectivity index, ratio of Ki for human 5-HT3 receptor to Ki for human 5-HT7 receptor
Outline: (§2)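 Selectivity index taken as Ki at the other 5-HT receptor subtype divided by Ki at 5-HT7R, each from [3H]LSD membrane binding run by the NIMH PDSP. Ki values are means of at least three experiments in triplicate.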

Homo sapiens [4] = organism: Homo sapiens; assay: Selectivity index, ratio of Ki for human 5-HT2B receptor to Ki for human 5-HT7 receptor; outline: as §2
[5] = target: T1, 5-hydroxytryptamine receptor 7; assay: Antagonist activity at tTA containing TCS cleavage site-fused 5-HT7 receptor (unknown origin) expressed in tTA-dependent luciferase reporter/TEV-fused beta-arrestin2 expressing HTLA cells assessed as inhibition of 5-HT-induced beta-arrestin2 recruitment after 22 hrs by Tango assay; assay type: functional, cell-based
Homo sapiens [6] = organism: Homo sapiens; assay: Selectivity index, ratio of Ki for human 5-HT5A receptor to Ki for human 5-HT7 receptor; outline: as §2
[7] = target: T1, 5-hydroxytryptamine receptor 7
[8] = target: 5-hydroxytryptamine receptor 5A (Homo sapiens, UniProt P47898); assay: Displacement of [3H]LSD from human 5-HT5A receptor expressed in HEK cell membranes after 1.5 hrs by microbeta scintillation counting method; outline: as §1
[9] = target: 5-hydroxytryptamine receptor 2A (Homo sapiens, UniProt P28223); assay: Displacement of [3H]LSD from human 5-HT2A receptor expressed in HEK cell membranes after 1.5 hrs by microbeta scintillation counting method; outline: as §1
[10] = target: T2, 5-hydroxytryptamine receptor 1A (Homo sapiens, UniProt P08908); assay: Displacement of [3H]LSD from human 5-HT1A receptor expressed in HEK cell membranes after 1.5 hrs by microbeta scintillation counting method; outline: as §1
T2 sequence (P08908 whole entry): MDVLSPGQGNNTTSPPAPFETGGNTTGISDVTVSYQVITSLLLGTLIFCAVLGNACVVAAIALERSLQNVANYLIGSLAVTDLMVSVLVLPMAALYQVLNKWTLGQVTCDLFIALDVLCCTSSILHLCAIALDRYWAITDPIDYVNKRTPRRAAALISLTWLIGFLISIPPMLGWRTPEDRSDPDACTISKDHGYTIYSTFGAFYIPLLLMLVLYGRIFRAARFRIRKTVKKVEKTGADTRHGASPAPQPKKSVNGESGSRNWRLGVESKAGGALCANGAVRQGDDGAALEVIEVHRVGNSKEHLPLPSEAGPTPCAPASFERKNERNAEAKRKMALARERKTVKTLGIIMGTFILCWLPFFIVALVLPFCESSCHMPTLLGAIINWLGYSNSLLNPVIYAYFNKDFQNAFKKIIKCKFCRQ

[11] = target: T1, 5-hydroxytryptamine receptor 7; assay: Inverse agonist activity at human 5-HT7 receptor expressed in HEK293 cells assessed as decrease in Gs protein-mediated cAMP accumulation by luminescence-based assay; assay type: functional, cell-based
Outline: (§3)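 HEK293 cells transiently transfected by calcium phosphate with human 5-HT7R and GloSensor-22F cAMP biosensor. After 5-6 h recovery, loaded with GloSensor reagent in HBSS/20 mM HEPES, pH 7.4. Test compounds at 0.01 nM-100 μM final; antagonist mode uses 5-HT stimulation. Luminescence read. Data normalised to 5-HT or SB269970 (100%) and vehicle (0%). Three experiments, at least triplicate.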

[12] = target: T3, 5-hydroxytryptamine receptor 2C (Homo sapiens, UniProt P28335); assay: Displacement of [3H]LSD from human 5-HT2C receptor expressed in HEK cell membranes after 1.5 hrs by microbeta scintillation counting method; outline: as §1
T3 sequence (P28335 whole entry): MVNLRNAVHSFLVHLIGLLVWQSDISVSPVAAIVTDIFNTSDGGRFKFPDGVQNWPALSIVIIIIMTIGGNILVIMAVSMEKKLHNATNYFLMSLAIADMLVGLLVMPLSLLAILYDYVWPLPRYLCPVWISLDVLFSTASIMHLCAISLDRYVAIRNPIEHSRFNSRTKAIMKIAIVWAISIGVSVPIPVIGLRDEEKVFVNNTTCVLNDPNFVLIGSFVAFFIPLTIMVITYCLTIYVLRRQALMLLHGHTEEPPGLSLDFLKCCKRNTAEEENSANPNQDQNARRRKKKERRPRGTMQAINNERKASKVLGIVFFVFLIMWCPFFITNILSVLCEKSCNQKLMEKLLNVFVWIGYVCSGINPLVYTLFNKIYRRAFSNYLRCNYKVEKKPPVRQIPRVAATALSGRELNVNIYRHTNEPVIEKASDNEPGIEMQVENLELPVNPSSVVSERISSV

Homo sapiens [13] = organism: Homo sapiens; assay: Selectivity index, ratio of Ki for human 5-HT2A receptor to Ki for human 5-HT7 receptor; outline: as §2
[14] = target: 5-hydroxytryptamine receptor 1D (Homo sapiens, UniProt P28221); assay: Displacement of [3H]LSD from human 5-HT1D receptor expressed in HEK cell membranes after 1.5 hrs by microbeta scintillation counting method; outline: as §1
[15] = target: T1, 5-hydroxytryptamine receptor 7; assay: Antagonist activity at human 5-HT7 receptor expressed in HEK293 cells assessed as inhibition of Gs protein-mediated cAMP accumulation by luminescence-based assay relative to SB269970; assay type: functional, cell-based; outline: as §3
[16] = target: 5-hydroxytryptamine receptor 1B (Homo sapiens, UniProt P28222); assay: Displacement of [3H]LSD from human 5-HT1B receptor expressed in HEK cell membranes after 1.5 hrs by microbeta scintillation counting method; outline: as §1
[17] = target: T1, 5-hydroxytryptamine receptor 7; remark: listed apart in the source
[18] = target: 5-hydroxytryptamine receptor 2B (Homo sapiens, UniProt P41595); assay: Displacement of [3H]LSD from human 5-HT2B receptor expressed in HEK cell membranes after 1.5 hrs by microbeta scintillation counting method
[19] = target: 5-hydroxytryptamine receptor 4 (Homo sapiens, UniProt Q13639); assay: Displacement of [3H]LSD from human 5-HT4 receptor expressed in HEK cell membranes after 1.5 hrs by microbeta scintillation counting method; outline: as §1
[20] = target: 5-hydroxytryptamine receptor 6 (Homo sapiens, UniProt P50406); assay: Displacement of [3H]LSD from human 5-HT6 receptor expressed in HEK cell membranes after 1.5 hrs by microbeta scintillation counting method; outline: as §1
Homo sapiens [21] = organism: Homo sapiens; assay: Selectivity index, ratio of Ki for human 5-HT2C receptor to Ki for human 5-HT7 receptor; outline: as §2
[22] = target: T4, 5-hydroxytryptamine receptor 3A (Homo sapiens, UniProt P46098); assay: Displacement of [3H]LSD from human 5-HT3 receptor expressed in HEK cell membranes after 1.5 hrs by microbeta scintillation counting method; outline: as §1
T4 sequence (P46098 whole entry): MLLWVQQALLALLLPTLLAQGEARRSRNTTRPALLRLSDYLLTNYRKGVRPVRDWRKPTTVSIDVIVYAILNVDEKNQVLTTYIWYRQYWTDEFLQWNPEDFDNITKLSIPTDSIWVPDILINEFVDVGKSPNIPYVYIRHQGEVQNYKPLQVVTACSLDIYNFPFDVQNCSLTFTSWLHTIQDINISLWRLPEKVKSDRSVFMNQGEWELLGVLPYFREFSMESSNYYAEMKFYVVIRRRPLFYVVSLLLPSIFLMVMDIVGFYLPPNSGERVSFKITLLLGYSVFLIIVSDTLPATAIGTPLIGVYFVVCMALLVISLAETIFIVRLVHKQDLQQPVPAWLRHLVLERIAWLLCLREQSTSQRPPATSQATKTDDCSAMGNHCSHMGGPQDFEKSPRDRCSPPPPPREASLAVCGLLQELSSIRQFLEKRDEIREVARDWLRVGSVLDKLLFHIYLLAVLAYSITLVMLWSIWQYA

[23] = target: T1, 5-hydroxytryptamine receptor 7; assay: Displacement of [3H]LSD from human 5-HT7 receptor expressed in HEK cell membranes at 10 uM after 1.5 hrs by microbeta scintillation counting method
Outline: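 [3H]LSD binding to recombinant 5-HT7R membranes in Tris-HCl/MgCl2/EDTA buffer, pH 7.4, 1.5 h at room temperature, filtration and scintillation counting. Percent inhibition at a single 10 μM test concentration.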

[24] = target: T1, 5-hydroxytryptamine receptor 7; assay: Displacement of [3H]LSD from human 5-HT7 receptor expressed in HEK cell membranes after 1.5 hrs by microbeta scintillation counting method
Homo sapiens [25] = organism: Homo sapiens; assay: Selectivity index, ratio of Ki for human 5-HT6 receptor to Ki for human 5-HT7 receptor; outline: as §2
Homo sapiens [26] = organism: Homo sapiens; assay: Selectivity index, ratio of Ki for human 5-HT1E receptor to Ki for human 5-HT7 receptor; outline: as §2
Homo sapiens [27] = organism: Homo sapiens; assay: Selectivity index, ratio of Ki for human 5-HT1D receptor to Ki for human 5-HT7 receptor; outline: as §2
Mus musculus [28] = assay: Sleep promoting activity in C57B1/6J mouse assessed as duration of total non-rapid eye movement sleep time at 30 mg/kg, ip measured over 8 hrs by electroencephalogram method (reference value: 252 +/- 22.7 mins); assay type: functional
Outline: (§4)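 Adult male C57Bl/6J mice, 10 weeks old, with parietal EEG screw electrodes implanted under ketamine. EEG and EMG recorded for 8 h from 9 AM, starting one day before dosing as baseline. On test day, 30 mg/kg i.p. at the start of the light phase, with EEG/EMG recorded for 8 h and scored in 2-h bins. n = 6-9 per group; mean ± SEM versus vehicle.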

Mus musculus [29] = assay: Sleep promoting activity in C57B1/6J mouse assessed as decrease in total rapid eye movement sleep time at 30 mg/kg, ip measured over 8 hrs by electroencephalogram method; assay type: functional; set-up: scale not given: the % may be the effect or the level left; outline: as §4

Sequence of 5-hydroxytryptamine receptor 2B (P41595 whole entry): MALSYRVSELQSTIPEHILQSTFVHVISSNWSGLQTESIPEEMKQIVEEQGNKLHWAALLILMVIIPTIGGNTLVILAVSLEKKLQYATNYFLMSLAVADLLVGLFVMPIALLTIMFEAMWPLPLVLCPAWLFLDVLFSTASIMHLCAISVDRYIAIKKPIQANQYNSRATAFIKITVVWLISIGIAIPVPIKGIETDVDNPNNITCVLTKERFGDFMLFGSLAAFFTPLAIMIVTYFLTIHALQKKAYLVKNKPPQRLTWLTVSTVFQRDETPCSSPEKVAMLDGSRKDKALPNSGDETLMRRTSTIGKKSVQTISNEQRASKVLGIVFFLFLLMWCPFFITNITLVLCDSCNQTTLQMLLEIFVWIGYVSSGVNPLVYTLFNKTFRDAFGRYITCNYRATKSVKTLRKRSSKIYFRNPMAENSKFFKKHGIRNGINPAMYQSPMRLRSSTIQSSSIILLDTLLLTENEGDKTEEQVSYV
Sequence of 5-hydroxytryptamine receptor 1B (P28222 whole entry): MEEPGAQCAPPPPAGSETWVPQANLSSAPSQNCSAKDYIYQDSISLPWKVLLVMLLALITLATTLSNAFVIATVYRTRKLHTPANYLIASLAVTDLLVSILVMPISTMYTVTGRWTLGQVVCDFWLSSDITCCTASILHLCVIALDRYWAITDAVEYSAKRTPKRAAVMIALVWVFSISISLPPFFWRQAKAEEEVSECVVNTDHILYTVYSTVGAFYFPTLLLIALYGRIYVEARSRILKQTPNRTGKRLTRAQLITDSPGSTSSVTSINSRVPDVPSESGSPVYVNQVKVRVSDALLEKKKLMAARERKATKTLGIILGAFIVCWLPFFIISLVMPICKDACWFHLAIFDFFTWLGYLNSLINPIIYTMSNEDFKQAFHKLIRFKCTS
Sequence of 5-hydroxytryptamine receptor 4 (Q13639 whole entry): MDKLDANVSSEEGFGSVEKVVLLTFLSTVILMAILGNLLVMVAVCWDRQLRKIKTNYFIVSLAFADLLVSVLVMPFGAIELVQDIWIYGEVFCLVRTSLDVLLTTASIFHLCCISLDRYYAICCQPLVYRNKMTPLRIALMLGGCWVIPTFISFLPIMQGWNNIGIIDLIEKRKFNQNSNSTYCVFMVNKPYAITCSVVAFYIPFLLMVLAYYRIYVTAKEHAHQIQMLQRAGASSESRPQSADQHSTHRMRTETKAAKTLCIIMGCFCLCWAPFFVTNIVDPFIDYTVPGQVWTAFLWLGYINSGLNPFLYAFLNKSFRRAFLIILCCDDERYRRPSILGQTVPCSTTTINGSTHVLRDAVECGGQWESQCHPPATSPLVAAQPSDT
Sequence of 5-hydroxytryptamine receptor 2A (P28223 whole entry): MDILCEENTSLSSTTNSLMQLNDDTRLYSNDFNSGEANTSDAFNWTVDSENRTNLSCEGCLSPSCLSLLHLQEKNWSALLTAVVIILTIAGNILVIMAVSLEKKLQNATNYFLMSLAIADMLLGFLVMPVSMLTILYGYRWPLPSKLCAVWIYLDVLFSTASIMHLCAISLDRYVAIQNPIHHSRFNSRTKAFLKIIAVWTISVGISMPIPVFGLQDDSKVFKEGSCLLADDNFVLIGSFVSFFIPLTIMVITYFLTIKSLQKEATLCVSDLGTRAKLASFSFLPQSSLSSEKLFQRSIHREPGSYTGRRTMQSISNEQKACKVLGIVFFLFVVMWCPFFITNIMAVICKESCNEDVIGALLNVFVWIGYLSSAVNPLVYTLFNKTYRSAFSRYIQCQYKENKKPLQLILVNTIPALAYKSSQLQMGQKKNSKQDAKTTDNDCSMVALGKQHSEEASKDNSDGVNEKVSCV
Sequence of 5-hydroxytryptamine receptor 1E (P28566 whole entry): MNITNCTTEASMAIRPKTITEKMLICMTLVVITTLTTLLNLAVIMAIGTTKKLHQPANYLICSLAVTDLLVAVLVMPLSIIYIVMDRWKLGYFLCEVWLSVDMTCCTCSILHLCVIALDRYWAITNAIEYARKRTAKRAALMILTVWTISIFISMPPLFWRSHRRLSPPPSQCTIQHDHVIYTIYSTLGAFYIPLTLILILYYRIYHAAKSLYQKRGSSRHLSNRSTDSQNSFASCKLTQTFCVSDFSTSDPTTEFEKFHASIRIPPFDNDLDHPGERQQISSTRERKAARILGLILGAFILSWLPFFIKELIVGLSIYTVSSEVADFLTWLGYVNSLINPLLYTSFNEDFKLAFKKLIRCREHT
Sequence of 5-hydroxytryptamine receptor 5A (P47898 whole entry): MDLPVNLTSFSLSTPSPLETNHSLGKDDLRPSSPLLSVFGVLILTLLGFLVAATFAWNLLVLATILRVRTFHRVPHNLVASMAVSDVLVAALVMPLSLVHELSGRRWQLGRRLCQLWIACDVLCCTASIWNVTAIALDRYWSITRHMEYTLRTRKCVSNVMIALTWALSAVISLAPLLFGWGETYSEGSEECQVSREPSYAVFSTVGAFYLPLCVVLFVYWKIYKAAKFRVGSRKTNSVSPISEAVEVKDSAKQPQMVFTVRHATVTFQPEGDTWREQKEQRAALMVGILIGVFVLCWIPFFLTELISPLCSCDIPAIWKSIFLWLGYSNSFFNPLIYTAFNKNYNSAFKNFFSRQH
Sequence of 5-hydroxytryptamine receptor 6 (P50406 whole entry): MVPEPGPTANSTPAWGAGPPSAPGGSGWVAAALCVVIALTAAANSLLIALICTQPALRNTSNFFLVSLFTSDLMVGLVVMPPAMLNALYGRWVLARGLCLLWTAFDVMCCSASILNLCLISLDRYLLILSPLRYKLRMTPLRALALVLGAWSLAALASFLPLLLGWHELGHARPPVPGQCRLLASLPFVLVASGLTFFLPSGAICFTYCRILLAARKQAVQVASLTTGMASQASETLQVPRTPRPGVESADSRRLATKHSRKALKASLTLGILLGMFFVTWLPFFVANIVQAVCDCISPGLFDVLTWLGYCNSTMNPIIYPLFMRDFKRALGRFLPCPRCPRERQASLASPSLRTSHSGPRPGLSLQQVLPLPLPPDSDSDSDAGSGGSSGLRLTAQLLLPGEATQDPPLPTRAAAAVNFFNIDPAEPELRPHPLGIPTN
T1 sequence (P34969 whole entry, the tested form may be a part): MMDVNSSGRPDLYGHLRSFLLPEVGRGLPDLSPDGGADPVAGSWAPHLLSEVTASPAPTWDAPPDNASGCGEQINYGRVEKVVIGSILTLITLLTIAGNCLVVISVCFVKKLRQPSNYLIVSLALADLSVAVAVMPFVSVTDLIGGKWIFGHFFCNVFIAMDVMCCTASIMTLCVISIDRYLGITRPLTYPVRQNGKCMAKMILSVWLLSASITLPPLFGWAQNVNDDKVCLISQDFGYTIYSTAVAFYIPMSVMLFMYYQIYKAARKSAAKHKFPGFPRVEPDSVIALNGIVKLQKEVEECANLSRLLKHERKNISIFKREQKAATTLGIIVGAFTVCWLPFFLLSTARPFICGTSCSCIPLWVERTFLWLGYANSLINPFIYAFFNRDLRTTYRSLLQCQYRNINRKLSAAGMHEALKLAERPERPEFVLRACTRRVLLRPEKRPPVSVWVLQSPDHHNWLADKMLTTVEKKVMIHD
Sequence of 5-hydroxytryptamine receptor 1D (P28221 whole entry): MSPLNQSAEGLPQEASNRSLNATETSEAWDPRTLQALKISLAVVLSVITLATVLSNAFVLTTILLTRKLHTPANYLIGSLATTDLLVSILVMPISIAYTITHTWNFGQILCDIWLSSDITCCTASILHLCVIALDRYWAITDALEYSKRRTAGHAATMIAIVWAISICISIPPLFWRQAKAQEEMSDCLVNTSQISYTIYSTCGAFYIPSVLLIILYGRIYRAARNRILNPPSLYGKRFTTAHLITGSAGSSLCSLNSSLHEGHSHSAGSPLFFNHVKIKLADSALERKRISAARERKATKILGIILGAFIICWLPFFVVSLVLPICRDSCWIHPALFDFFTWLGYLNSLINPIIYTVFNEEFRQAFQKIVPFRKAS

| Compound | Ki [1] | Emax [2] | Ratio Ki (Homo sapiens [4]) | inhibition [5] | EC50 [7] | Ki [8] | Ki [9] | Ki [10] | Activity [11] | Ki [12] | Ratio Ki (Homo sapiens [13]) | Ki [14] | Imax [15] | Ki [16] | IC50 [17] | Ki [18] | Ki [19] | Ki [20] | Ratio Ki (Homo sapiens [21]) | Ki [22] | also measured |
| --- | --- | --- | --- | --- | --- | --- | --- | --- | --- | --- | --- | --- | --- | --- | --- | --- | --- | --- | --- | --- | --- |
| Fc1ccc(-c2noc3c2CCNCC3)cc1 | > 10000 nM | 38.2% | 9.5 | inactive | 135 nM | 1230 nM | 471 nM | > 10000 nM | Active | 785 nM | 8.9 | > 10000 nM | 98% | > 10000 nM | 2460 nM | 505 nM | > 10000 nM | > 10000 nM | 14.8 | 703 nM | Ratio Ki (Homo sapiens [3]): 13.3; Ratio Ki (Homo sapiens [6]): 23.2 |
| Cc1ccccc1-c1noc2c1CCNCC2 |  |  |  |  |  |  |  |  |  |  |  |  |  |  |  |  |  |  |  |  | inhibition [23]: < 50%; Ki [24]: > 10000 nM |
| Cc1ccc(-c2n[nH]c3c2CCNCC3)cc1 | 890 nM | 50.9% | 2.3 | inactive | 165 nM | > 10000 nM | 159 nM | > 10000 nM | Active | 296 nM | 3.4 | 165 nM | 97.4% | > 10000 nM | 2560 nM | 106 nM | > 10000 nM | 109 nM | 6.3 | > 10000 nM | Ratio Ki (Homo sapiens [25]): 2.3; Ratio Ki (Homo sapiens [26]): 18.9; Ratio Ki (Homo sapiens [27]): 3.5 |
| CC1CCN(CC[C@H]2CCCN2S(=O)(=O)c2cccc(O)c2)CC1 |  | < 20% |  |  |  |  |  |  | Active |  |  |  |  |  |  |  |  |  |  |  | Time (Mus musculus [28]): 252 min; Activity (Mus musculus [29]): 37.1% |
| Clc1ccc(-c2noc3c2CCNCC3)cc1 | > 10000 nM | 47.1% | 3.5 | inactive | 113 nM | > 10000 nM | 399 nM | > 10000 nM | Active | 1100 nM | 5.7 | > 10000 nM | 94.9% | > 10000 nM | 3970 nM | 247 nM | > 10000 nM | 360 nM | 15.7 | 303 nM | Ratio Ki (Homo sapiens [3]): 4.3; Ratio Ki (Homo sapiens [25]): 5.1 |

— ChEMBL document CHEMBL4196105, “Discovery of β-Arrestin Biased Ligands of 5-HT7R” (J Med Chem, 2018)
